# High-throughput results: PubChem, several laboratories
# Pf gamet viab: late stage P. falciparum gametocyte viability inhibitors, primary screen, ATP luminescence, HTS; P. falciparum stage V gametocytes, 24 h; inhibition, % at 10.9 µM; actives 0.065% (n = 150,000);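 active = inhibition above the mean plus 3 SD of compounds within the control limits, set per campaign, cut at about 38% in these data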;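 also: 0% = DMSO wells and 100% = medium only without gametocytes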
# bCat nuc transl: modulators of beta-catenin nuclear translocation, primary screen, imaging, HeLa cells, immunofluorescence, high-content | nuclear translocation activity, % at 5 µM | actives 0.3% (n = 190,000) | AID 1665, 2009;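 active = nuclear translocation activity above 50% at 5 µM, with a well cell count of 50 or more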;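 also: per-cell ratio of nuclear to cytoplasmic median beta-catenin stain intensity; plate controls were DMSO negative control for no effect and GSK-3 inhibitor IX positive control for full effect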
#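 System: HeLa cells, endogenous beta-catenin; compound dosing: 5 µM primary single dose, 0.1% DMSO, 0.02–20 µM confirmation series; incubation: 24 h compound exposure at 37°C, 5% CO2; signal: beta-catenin immunofluorescence imaging with DAPI; evaluation: % activation, nuclear-to-cytoplasmic median beta-catenin signal ratio per cell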
# WT yeast gro inh: growth inhibition of WT strain, primary screen, mitochondrial fusion inhibitor project, WT and mutant strains, chemical genetic. mitochondrial fusion phenotypic screen. inhibition, % at 10 µM. actives 2.1% (n = 190,000); in the data active = inhibition above about 58%; tested in S. cerevisiae
# Cl transport mod: KCC2 cotransporter modulators, thallium flux, primary screen, cell-based, HEK293 KCC2, FluoZin-2 fluorescence, MLSMR. Solute carrier family 12 member 5 (Homo sapiens), Q9H2X9. KCC2 cells, thallium flux FluoZin-2 fluorescence. B-score of Tl+ flux slope (higher = more flux/activation; lower = inhibition) at 10 µM. actives 2.2% (n = 190,000). AID 1456, 2008;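 active = thallium flux slope and its plate-corrected score both differing from the plate sample mean at a set confidence after two filtering rounds, in either direction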;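 also: slope of fluorescence scaled to starting intensity during 10 to 20 s after thallium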
# MT stabilizer: microtubule stabilizers in HeLa cells, primary screen, imaging, high-content imaging; HeLa tubulin immunostaining HCS, 24 h; share of cells brighter than vehicle mean+2SD; % tubulin-high responders, % at 10 µM; actives 0.83% (n = 200,000);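 active = plate Z-score above 3 for both tubulin-high and condensed-nucleus cell shares, with cell loss under 80%, at 10 µM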;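 also: anti alpha tubulin signal scored within the nucleus-defined area of each cell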
# * marks the source's active call; other numbers are inactive results; nt = no result given. In the library only some 4% were active in any assay of this set; here they are far more common.
SMILES,Pf gamet viab,bCat nuc transl,WT yeast gro inh,Cl transport mod,MT stabilizer
CCCNC(=O)c1ccc(N2CCC3(CC2)CC(c2cccc(Br)c2)=NO3)c(NC(=O)c2cccc(C)c2)c1,0,nt,nt,nt,nt
OC(COCc1ccc(Cl)cc1)CN1CCN(c2ccccn2)CC1 (stereo unspecified),16,1,-4,0.91,1
COCCNC(=O)CN(C(=O)CCC(=O)Nc1ccccn1)c1ccccc1OC,18,nt,nt,nt,nt
C=CCSc1nccc(-c2nn(-c3ccc(C)cc3)ccc2=O)n1,-60,33,-31,-1,39*
O=C(Nc1ccc(Cl)cn1)C1C(c2ccccc2)C1(Cl)Cl (stereo unspecified),nt,1,71*,0.074,4
Cc1ccccc1CN(C)C(C)C(=O)Nc1ccccc1F (stereo unspecified),9,-2,31,0.24,2
CCOC(=O)c1cnc(SC)nc1Oc1cccc(NS(=O)(=O)c2ccc(Cl)cc2)c1,nt,-2,0,nt,32*
Cc1cc2c(cc(C(=O)OCC(=O)NCc3ccco3)n2C)s1,nt,44,8,-0.066,51*
COc1cccc(/C=C/C(=O)NCc2ccc(S(N)(=O)=O)cc2)c1,11,4,nt,0.068,nt
CCCOc1ccc(-c2csc(N)n2)cc1[N+](=O)[O-],-24,10,76*,-1,9
COC(=O)c1ccc(COn2nnc3ccccc32)cc1,-6,0,-1,-1.1,3
COc1cccc(-c2nc(-c3ccccc3)nc(N3CCN(C)CC3)c2C#N)c1,14,50*,81*,-0.29,19*
Nc1ccc(/C=C/C(=O)c2cccs2)cc1,0,-1,1,-7.4*,2
CCCCC(=O)N(Cc1nc2sc(C)c(C)c2c(=O)[nH]1)C1CCCC1,nt,-2,5,-1,1
O=C(Nc1ncc(Cc2ccc(SC(F)F)cc2)s1)c1ccccc1,-9,2,5,-0.017,34*
O=C(c1ccc(-c2nnc(-c3ccccc3)o2)cc1)N1CCCCCC1,nt,-3,65*,nt,4
CC1=NOC2(C1)N(C)c1ccccc1C2(C)C (stereo unspecified),13,5,0,0.19,1
C=CCNC(=S)NNC(=O)Cn1c(-c2ccccc2)cc(=O)n2ncnc12,-36,0,nt,-0.4,nt
Cc1cc(-c2ccccc2)nc(-c2ccccc2)c1C,7,1,78*,0.0099,3
O=C(/C=C/c1ccc(Cl)cc1)NC(=S)NN1CCCCC1c1cccnc1 (stereo unspecified),nt,-1,66*,6.2*,2
COC(=O)CN1C(c2ccccc2)=Nc2ccc(Cl)cc2C1c1ccccc1 (stereo unspecified),16,1,22,-4*,2
O=C(COC(=O)CNS(=O)(=O)c1cccc(Br)c1)Nc1ccccc1Sc1ccccc1,8,0,2,1,6
O=C(Nc1ccccc1)C1C2CCC3C(CCC21)C3(Cl)Cl (stereo unspecified),nt,-2,19,0.34,3
COc1ccc(C)cc1NC(=O)C(=O)NNC(=O)c1ccco1,nt,0,4,21*,1
CCOC(=O)C1(CC2CCCCO2)CCN(Cc2cc3ccccc3[nH]2)CC1 (stereo unspecified),-9,1,3,0.25,3
SMILES,Pf gamet viab,bCat nuc transl,WT yeast gro inh,Cl transport mod,MT stabilizer
O=C(Cc1c(O)c2ccccc2[nH]c1=O)NCc1cccc(F)c1,nt,1,3,0.2,3
CCCOc1ccccc1C1CC(=O)NC2=C1C(=O)CCC2 (stereo unspecified),-4,97*,4,0.66,55
CSc1nc(C)c2c(n1)N(c1ccc(F)cc1)CC2,nt,-1,10,nt,0
COc1cccc(CNCc2ccccc2Br)c1OC,8,nt,nt,nt,nt
COc1ccc(NS(=O)(=O)c2ccc3nc(COc4ccc(C#N)cc4)[nH]c3c2)cc1,18,0,-8,1.6,3
COC(=O)c1ccc(C)c(NC(=S)NCc2ccc(Cl)cc2)c1,nt,0,6,-0.067,4
COc1cc(NC(=O)c2cc(-c3cccs3)on2)cc(OC)c1OC,nt,2,-2,-0.62,54*
COc1ccc(C(C(=O)NC2CCCC2)N(Cc2ccccc2)C(=O)c2nsc(Cl)c2Cl)cc1 (stereo unspecified),20,0,63*,-0.45,2
Cc1cc(C)c2c(c1)-c1c(ssc1=S)C(C)(C)N2C(=O)CSc1nncn1C,-27,-1,-2,-0.25,18*
O=C(N/N=C/C=C/c1ccccc1)C1CC1c1ccccc1 (stereo unspecified),-18,nt,64*,nt,2
COc1ccc(NC(=O)c2ccc(F)cc2)cc1S(=O)(=O)Nc1cc(C)ccc1Br,-5,1,12,0.19,16*
CC1=Nc2cc(C(=O)O)ccc2Sc2ccc(C)cc21,-15,0,-10,-1,1
Cc1ccc(S(=O)(=O)N(C)Cc2ccc(C(=O)N/N=C/c3ccc(OC(F)F)cc3)cc2)cc1,18,-1,12,1.2,4
CC1(C)C2CCC1(C)C(OC(=O)CC(=O)O)C2 (stereo unspecified),nt,-1,64*,0.61,3
CCN(CC)S(=O)(=O)c1cccc(NC(=O)C2SC(=Nc3ccc(C)cc3C)C(C(=O)NC(C)COC)=C2N)c1 (stereo unspecified),nt,-3,-16,0.036,3
COc1cc(C(=O)N2CCN(c3ccc(C)cc3C)CC2)cc(OC)c1OC,nt,27,7,0.16,27*
CC(=O)N1c2ccc3ccccc3c2C2C=CCC2C1c1ccc(Br)cc1 (stereo unspecified),nt,3,47,-0.58,3
FC(F)(F)c1nc(N2CCCC2)ncc1-c1nnnn1-c1ccccc1,nt,-2,60*,-0.66,3
Cc1cc(NCCN2CCOCC2)n2ncc(-c3ccc(Cl)cc3)c2n1,nt,nt,nt,4.8*,3
CCn1c2ccccc2c2cc(NC(=O)c3cc(OC)cc(OC)c3)ccc21,12,11,27,1,9.6*
CC(=O)Nc1ccc(-c2cn3ccsc3n2)cc1,nt,0,-8,0.44,2
CCOc1ccccc1OCC(=O)N/N=C(\C)Cc1ccc(OC)cc1,-23,4,-15,3.7,15*
CC(NC(=S)Nc1c(Br)cccc1OC(F)F)C(C)(C)C (stereo unspecified),-17,-2,13,2.1,3
O=C(Nc1nc(-c2ccccn2)cs1)c1ccco1,nt,0,18,0.24,3
Cc1cc(Cl)n2c(nc3cc(F)c(F)cc32)c1C#N,nt,0,81*,-1.9,2
COc1cc(OC)cc(C(=O)Nc2nnc(-c3cccnc3)o2)c1,14,-2,22,-1.6,3
O=C(/C=C/c1ccccc1)C1C(=O)c2ccccc2C1=O,nt,0,16,36*,4
COc1ccccc1CCN1C(=S)NC(C)(C)CC1(C)O (stereo unspecified),-25,-2,70*,-0.011,3
